Bioassay records deposited in PubChem by several laboratories.
GRK2 aptamer HTS – inhibitors of human GRK2 displacing RNA aptamer; P25098; hit rate 0.59% among 330,000; bead flow cytometry, FAM-aptamer displacement from GRK2; inhibition of aptamer binding, % at 10 µM;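 active = inhibition of aptamer binding above 40%, roughly 3 SD of noise, on plates passing a quality check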;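 note: median bead fluorescence of bound FAM aptamer so fluorescent compounds give negative values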
B2AR ag – human beta-2 adrenergic receptor agonism by FAP; P07550; Am2.2-beta2AR cells, FAP receptor internalization, flow cytometry; response, % (concentration not given with the values); hit rate 0.43% among 340,000; AID 504454;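 active = response above a set limit, near 3 SD of response in nonfluorescent compounds, cut at about 42% in these data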
NTR1 agonist – activates human neurotensin receptor 1 | P30989 | NTR1-U2OS beta-arrestin-GFP spot imaging, agonist mode | activation, % at 20 µM | hit rate 0.17% among 330,000 | AID 493036;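 active = activation at or above 40% of the spot to cytoplasm intensity ratio, with at least 20 cells analyzed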;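 note: 0% = DMSO without peptide and 100% = 100 nM NTR1 peptide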
Lipid droplet – hepatic lipid droplet formation modulation; hit rate 0.4% among 240,000; AML12 mouse hepatocytes, oleate lipid droplets, BODIPY imaging; inhibition, % at 6.5 µM;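 active = lipid droplet intensity inhibited by at least 50%, with more than 500 cells counted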
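Material – mouse AML12 hepatocyte cell line, fixed after treatment · Compound dosing – one dose, 6.5 µM compound · Times – compound with oleate, overnight · Measured by – Image-based BODIPY and DAPI two-channel analysis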
H9c2 TAG inh – triacylglycerol accumulation inhibition. AID 651582. H9c2 cells, Nile Red lipid (TAG) fluorescence; cells loaded with 200 µM oleic acid. hit rate 0.66% among 230,000. inhibition, % at 12.5 µM;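 active = pattern-corrected inhibition of lipid staining of at least 50% with the nuclear-stain viability signal not falling by more than 50%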;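 note: 0% = DMSO wells and 100% = triacsin C control wells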
Arr AP2 block – blocks beta-arrestin peptide binding to AP2 adaptin; AID 504490; inhibition, % at 10 µM; FITC-arrestin peptide / GST-AP2 beads, flow cytometry; AP2 beta2 appendage carries R879A mutation; hit rate 0.31% among 340,000;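 active = inhibition above a set limit, near 3 SD of compounds lacking own fluorescence, cut at about 54% in these data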;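 note: plate controls were DMSO wells for no effect and 5 µM unlabelled arrestin peptide for full effect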
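Test system: GST-tagged AP2 beta2-adaptin appendage (R879A) on 4 µm glutathione beads; also added: fluorescein-tagged arrestin peptide at 50 nM final; timing: 12 min plus 1 h, RT; signal: flow cytometry, FL1 (488/535 nm); read-out: percent drop in bead-associated FITC signal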
Arr-AP2 CP1 – blocks beta-arrestin peptide binding to human AP2 | shares compounds with Arr AP2 block | GST-AP2 beads, FITC arrestin peptide binding, flow cytometry; GST-fused beta2-adaptin appendage, R879A mutant | inhibition, % at 10 µM | hit rate 2% among 1,300;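 active = inhibition above a set limit, roughly 3 SD of non-fluorescent compound noise, cut at about 38% in these data; inactive = inhibition at or below that limit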;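 note: loss of bead fluorescence from 50 nM FITC arrestin peptide bound to appendage; 0% = negative control wells and 100% = excess unlabelled arrestin peptide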
Target sequence (P63010 whole entry, looked up, the tested form may be a part, one chain of several): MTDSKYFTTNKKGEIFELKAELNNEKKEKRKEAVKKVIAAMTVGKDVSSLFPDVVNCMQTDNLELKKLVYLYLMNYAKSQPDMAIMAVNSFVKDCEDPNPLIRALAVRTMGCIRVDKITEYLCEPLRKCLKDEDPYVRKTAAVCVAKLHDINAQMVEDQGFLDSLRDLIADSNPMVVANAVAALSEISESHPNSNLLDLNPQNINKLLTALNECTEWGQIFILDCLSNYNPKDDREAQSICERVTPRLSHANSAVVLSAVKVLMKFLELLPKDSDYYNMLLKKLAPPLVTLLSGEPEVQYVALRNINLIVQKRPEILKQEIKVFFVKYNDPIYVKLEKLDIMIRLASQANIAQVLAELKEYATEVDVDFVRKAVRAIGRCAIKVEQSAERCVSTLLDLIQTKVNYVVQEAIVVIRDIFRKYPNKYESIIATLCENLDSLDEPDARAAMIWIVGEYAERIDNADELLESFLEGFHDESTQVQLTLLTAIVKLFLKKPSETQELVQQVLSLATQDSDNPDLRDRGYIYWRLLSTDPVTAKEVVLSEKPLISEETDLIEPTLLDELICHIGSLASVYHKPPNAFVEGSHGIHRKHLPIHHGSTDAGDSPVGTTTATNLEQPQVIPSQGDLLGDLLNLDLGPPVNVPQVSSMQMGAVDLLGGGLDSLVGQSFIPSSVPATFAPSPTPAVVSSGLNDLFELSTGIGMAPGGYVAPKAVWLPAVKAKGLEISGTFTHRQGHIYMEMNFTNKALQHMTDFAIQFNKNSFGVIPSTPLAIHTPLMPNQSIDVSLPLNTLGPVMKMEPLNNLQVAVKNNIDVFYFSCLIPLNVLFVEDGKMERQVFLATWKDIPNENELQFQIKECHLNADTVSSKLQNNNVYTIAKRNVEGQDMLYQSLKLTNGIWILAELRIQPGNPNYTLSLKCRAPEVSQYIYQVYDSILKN
GST-FITC bead – disrupts GST binding to glutathione beads, arrestin-AP2 artifact; shares compounds with Arr AP2 block; GST-fluorescein binding to GSH beads, fluorescence, counter-screen; inhibition, % at 10 µM; hit rate 2% among 1,300; AID 588338;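 active = inhibition above 50%, about 3 SD of the inhibition seen with non-fluorescent compounds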;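 note: fluorescein maleimide labelled GST captured on 4 micron glutathione beads; higher means more loss of bead fluorescence from quenching or blocked binding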
* = called active by the depositor; . = no result shown. This is a sample that favours compounds with a hit; in the whole collection about 2% have one here.

SMILES	GRK2 aptamer HTS	B2AR ag	NTR1 agonist	Lipid droplet	H9c2 TAG inh	Arr AP2 block	Arr-AP2 CP1	GST-FITC bead
CC(C)c1ccccc1OCC(=O)Nc1ccc2[nH]ncc2c1	3.0	18.6	1.3	9.5	-15.6	19.1	.	.
CNC(=S)N1CCN(c2c(F)cc3c(=O)c(C(=O)O)cn(C4CC4)c3c2OC)CC1C (configuration not stated)	1.0	2.8	1.5	-0.3	-8.9	68.2*	-3.0	-9.5
Cc1cccc(S(=O)(=O)NC(=O)C2(C)CCN2C(=O)c2ccccc2CCc2ccccc2)c1 (configuration not stated)	.	.	.	.	2.7	.	.	.
CCC(=O)Nc1cccc(C2=NOC3(C2)C[C@@H](C(N)=O)N(C(=O)CC)C3)c1 (some centres not stated)	2.0	0.2	-1.9	7.6	-5.3	43.9	.	.
COc1ccc(C(=O)NCCNC(C)=O)cc1S(=O)(=O)NCc1ccc(Cl)cc1	0.0	-1.1	-2.7	23.3	.	4.1	.	.
O=C(O)CCCC(=O)Nc1c(F)c(F)c(F)c(F)c1F	0.0	1.6	-1.1	.	-6.6	-8.6	.	.
COCCN1C(=O)c2oc3ccccc3c(=O)c2C1c1ccc(OC)c(OC)c1 (configuration not stated)	0.0	-2.6	-3.8	0.4	9.0	0.7	.	.
COc1ccc(-c2cc(NC=O)c3ncc(-c4ccc(OC)c(OC)c4)n3c2)cc1OC	.	.	.	.	14.1	.	.	.
COc1ccc(C2C(=O)c3ccccc3C2=O)cc1OC	0.0	3.5	-1.1	-7.9	.	60.9*	5.8	-3.5
CS(=O)(=O)Oc1ccc2c(c1)O/C(=C\c1cccnc1)C2=O	2.0	-17.0	1.5	2.0	-0.4	-4.5	.	.
O=c1[nH]c2cc(NCCO)c([N+](=O)[O-])cc2[nH]1	3.0	-5.4	0.3	6.4	-1.9	69.8*	0.8	2.3
NC(=O)SCC(=O)Nc1cccc(Cl)c1	2.0	14.0	1.4	21.0	-13.7	81.8*	19.1	10.1
CC(C)C(=O)Nc1ccc(-c2nc3cccnc3o2)cc1	1.0	30.2	-0.3	-6.0	2.5	31.0	.	.
CCOC(=O)C1=C(COC(=O)COc2ccccc2C=O)NC(=O)NC1C (configuration not stated)	4.0	1.2	-1.0	.	-1.2	10.2	.	.
O=C(CCc1nnc(C2(c3ccc(Cl)cc3)CCC2)o1)N1CCCC1	0.0	-3.3	0.8	-22.6	.	20.2	.	.
CCN(CC)C(=O)[C@H]1C[C@H](CC(=O)NCc2ccc(OC)c(OC)c2)C(=O)N2CCc3c([nH]c4cc(-c5ccco5)ccc34)[C@]12C	0.0	-1.1	6.1	.	-2.3	13.9	.	.
Cn1c(=O)n(C)c2cc(N3CCCCC3)c(NC(=O)c3cccc(Cl)c3)cc21	1.0	19.4	5.4	-28.2	.	7.1	-6.1	-4.2
Cc1cccc(NC(=O)CSc2nc3ccccc3nc2N2CCCCC2)c1	3.0	-9.7	2.9	30.9	15.2	16.0	.	.
COc1ccc(-c2cc(=O)oc3cc(OC(C)C(=O)NCCCn4ccnc4)ccc23)cc1 (configuration not stated)	0.0	-25.0	-2.9	.	.	-1.5	.	.
CC1=C(C)CC(C(=O)c2ccccc2)C(C(=O)O)C1 (configuration not stated)	1.0	4.3	-0.5	.	.	7.1	.	.
CN(Cc1nccs1)C(=O)C1CCC(=O)N(Cc2ccccc2F)C1 (configuration not stated)	0.0	-5.0	-0.7	7.3	12.6	-5.5	.	.
CCCNc1nc(NCC)nc(OC)n1	2.0	6.5	1.6	.	-3.6	63.7*	13.4	-6.3
O=C(Cn1ccnc1)c1ccc(Cl)cc1	0.0	-17.8	-0.5	-1.8	.	55.0*	-17.6	0.4
CCN(CC)c1ccc(/C=N/NC(=O)Cc2cccs2)c(O)c1	4.0	12.4	.	6.2	.	60.9*	2.4	-3.8
Cc1ccc(-c2cc(C(=O)Nc3c(C)n(C)n(-c4ccccc4)c3=O)c3ccccc3n2)cc1	2.0	6.3	0.9	.	1.2	35.8	.	.
